Shown is part of a subset that was picked to be rich in hits.
H69AR inhibit: growth inhibitors of human H69AR lung tumor cells; H69AR lung tumor viability, ATP luminescence, 72 h; active compounds read low; viability, % at 10 µM; hit rate 6% among 85,000; AID 598;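 active = viability at or below 40%; inactive = viability above 40%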;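 also: multidrug resistant small cell line overexpressing MRP-1 efflux transporter; 100% = mean luminescence of untreated control wells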
HCT116 PTEN-null: suppresses growth of cells with PTEN deletion; hit rate 1.2% among 140,000; AID 827; HCT116 PTEN-null viability, CellTiter-Glo, 60 h; active compounds read low; viability, % at 10 µM;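 active = viability at or below a set limit, 4 SD under the median of all tested compounds, cut at about 3.7% in these data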;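 also: PTEN knockout HCT116 line with beta catenin targeted HCT116 as companion control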
Lung fibro prol: blocks proliferation of human lung fibroblasts. LL 47 human lung fibroblast viability, ATP luminescence; active compounds read low. hit rate 1.1% among 85,000. viability, % at 10 µM;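 active = viability at or below 50% in the single dose screen; inactive = viability above 50%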;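 also: compound exposure lasted 72 h before the ATP readout; 100% = median luminescence of untreated cell-only wells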
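Test system: LL 47 human lung fibroblasts / Incubation: 72 h compound exposure at 37 °C after overnight plating / Technique: luminescent ATP detection, CellTiter-Glo / Compound dosing: 0.1% DMSO in all compound wells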
bCat KO growth: beta-catenin-lacking colon tumor cell growth suppression; HCT116 beta-catenin knockout viability, CellTiter-Glo, 60 h; active compounds read low; viability, % at 10 µM; AID 818; hit rate 1.5% among 140,000;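 active = viability at or under a set limit, the compound median less 4 SD, cut at about 6% in these data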;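 also: 0% = Hyamine 1622 control at 20 µM and 100% = untreated cell control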
HUVEC inhibit: blocks proliferation of human endothelial cells. HUVEC proliferation, CellTiter-Glo luminescence, 72 h; active compounds read low. viability, % at 10 µM (by protocol). hit rate 1.1% among 86,000. AID 648;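 active = viability at or below 30%; inactive = viability above 30%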;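 also: 100% = median luminescence of DMSO-only cell control wells on each plate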
An asterisk follows results filed as active; x = no result shown.

SMILES	H69AR inhibit	HCT116 PTEN-null	Lung fibro prol	bCat KO growth	HUVEC inhibit
COc1ccc2c(C)nc(Nc3nc(C)c(C)c(=O)[nH]3)nc2c1	31*	1.6*	13*	1.7*	14*
N=c1c(-c2nc3ccccc3[nH]2)cc(C(=O)c2cccs2)nn1-c1ccc(Cl)cc1	7.4*	x	71	x	24*
N#C/C(=C\c1cccc(Oc2ccc(C(F)(F)F)cc2[N+](=O)[O-])c1)c1nc2ccccc2[nH]1	x	88	x	85	x
NC1=NC2(CCCCC2)N=C(Nc2ccc(F)cc2F)N1	x	94	x	107	x
CC(C)[C@H](NC(=O)c1ccc(C(C)(C)C)cc1)C(=O)Nc1nnc(C2CC2)s1	x	86	x	95	x
CCOC(=O)c1ccc(Cn2c(-c3ccccc3)nnc2-c2ccccc2)o1	33*	79	91	77	97
CCCC(=O)OCCNc1cc(SCCC(=O)OC)c2nonc2c1[N+](=O)[O-]	x	95	x	87	x
O=C(NCc1cccnc1)c1sc2cc(Cl)ccc2c1Cl	x	61	x	41	x
CCOc1ccc(-n2nc3c(=O)n(CCN4CCCCC4)nc(C)c3c2C)cc1	x	100	x	92	x
CCOC(=O)c1cccc(NC(=O)c2cccnc2)c1	31*	103	x	106	102
CCc1ccc2c(c1)/C(=N/N(C)C(=S)NC)C(=O)N2	x	78	x	51	x
O=C(Nc1ccc2nc(-c3ccccc3)[nH]c2c1)c1ccco1	39*	73	93	75	88
COc1ccc(-c2cc(-c3ccc(OC)c(OC)c3)n[nH]2)c(O)c1	54	32	86	26	96
COc1ccc(O)c(-c2cc(-c3cccc(Br)c3)n[nH]2)c1	36*	37	96	14	43
Cc1ccc(NC(=O)NC2CCN(CC(=O)Nc3nccs3)CC2)cc1	75	112	100	103	98
CCOC(=O)N1C2C=C(C)[C@@H]2[C@@H]2CC(=O)N21 (some centres not stated)	x	106	x	98	x
O=C(c1ccco1)N1CCN(S(=O)(=O)c2ccc(F)cc2)CC1	94	105	103	101	106
Cc1ccc(C#CC[N+]2(CC#Cc3ccc(C)cc3)CCCCC2)cc1	x	4	x	7	x
Oc1ccc(N=C/C=C/c2cccc(Br)c2)cc1-c1nc2ccccc2s1	x	5	x	5.1*	x
Cc1n[nH]c(C)c1S(=O)(=O)N(CC(=O)Nc1ccc2c(c1)OCCO2)c1ccc(C(C)C)cc1	73	70	87	59	78
Cc1ccc(-n2c(C)c3c(C)nnc(C)c3c2C)cc1C	32*	8	93	4.0*	102
CN1CC=C2C(C#N)=C(N)C(C#N)(C#N)[C@H](c3ccoc3)[C@H]2C1	56	69	95	76	104
CCOC(=O)N1C(=O)C2(CCCCC2)N(c2ccccc2Cl)C1=S	x	88	x	86	x
Oc1nc(Nc2cccc(Cl)c2)sc1/C=C1\C=Nc2ccccc21	x	68	x	70	x
COC(=O)c1c(O)cc(C(C)(C)C)n(-c2ccc(F)cc2)c1=O	x	109	x	88	x
SMILES	H69AR inhibit	HCT116 PTEN-null	Lung fibro prol	bCat KO growth	HUVEC inhibit
Cc1cccc(N2CCN(C(=O)c3cc4n(n3)C(C(F)(F)F)CC(c3ccco3)N4)CC2)c1C (configuration not stated)	x	3.5*	x	2.2*	x
COc1cccc(C2CC(=O)Nc3cc4c(cc32)OCCO4)c1OC(C)C (configuration not stated)	27*	84	95	84	96
COc1ccc(-c2[nH]c3ccccc3c2SCCNC(=O)c2ccccc2)cc1	x	56	x	60	x
CCCc1nnc(NC(=O)C2CCCO2)s1 (configuration not stated)	94	108	97	103	107
Cc1ccc(C2=NN3C(C(=O)c4ccccc4)Oc4ccccc4C3C2)cc1 (configuration not stated)	x	78	x	76	x
COc1ccc(NC(=O)Cn2nnc(C(=O)NCc3ccccc3)c2N)cc1Cl	28*	62	94	54	70
N#Cc1ccc2ccn(CC(=O)NC3CCCCC3)c2c1	101	90	100	82	102
CC1=CC(C)(C)[N+](C)=CN1c1ccccc1	x	88	x	90	x
CC(C)(CNC(=O)c1ccc([N+](=O)[O-])c(Cl)c1)CNC(=O)c1ccc([N+](=O)[O-])c(Cl)c1	x	2.1*	x	2.0*	x
C=C(C)COc1ccc(-c2[nH]ncc2Oc2ccccc2OC)c(O)c1	1.5*	68	60	89	50
COc1cc(-c2nnc3sc(-c4ccco4)nn23)cc(OC)c1OC	18*	41	86	44	77
